Data taken from ChEMBL document CHEMBL1165965, “Synthesis and structure-activity relationships of 1,2,3,4-tetrahydropyrido[2,3-b]pyrazines as potent and selective inhibitors of the anaplastic lymphoma kinase” (Bioorg Med Chem, 2010).

Key:
[1] = target: T1, Mitogen-activated protein kinase kinase kinase 13 (Homo sapiens) (UniProt O43283); test: Inhibition of LZK at 1 uM
T1 sequence (whole entry): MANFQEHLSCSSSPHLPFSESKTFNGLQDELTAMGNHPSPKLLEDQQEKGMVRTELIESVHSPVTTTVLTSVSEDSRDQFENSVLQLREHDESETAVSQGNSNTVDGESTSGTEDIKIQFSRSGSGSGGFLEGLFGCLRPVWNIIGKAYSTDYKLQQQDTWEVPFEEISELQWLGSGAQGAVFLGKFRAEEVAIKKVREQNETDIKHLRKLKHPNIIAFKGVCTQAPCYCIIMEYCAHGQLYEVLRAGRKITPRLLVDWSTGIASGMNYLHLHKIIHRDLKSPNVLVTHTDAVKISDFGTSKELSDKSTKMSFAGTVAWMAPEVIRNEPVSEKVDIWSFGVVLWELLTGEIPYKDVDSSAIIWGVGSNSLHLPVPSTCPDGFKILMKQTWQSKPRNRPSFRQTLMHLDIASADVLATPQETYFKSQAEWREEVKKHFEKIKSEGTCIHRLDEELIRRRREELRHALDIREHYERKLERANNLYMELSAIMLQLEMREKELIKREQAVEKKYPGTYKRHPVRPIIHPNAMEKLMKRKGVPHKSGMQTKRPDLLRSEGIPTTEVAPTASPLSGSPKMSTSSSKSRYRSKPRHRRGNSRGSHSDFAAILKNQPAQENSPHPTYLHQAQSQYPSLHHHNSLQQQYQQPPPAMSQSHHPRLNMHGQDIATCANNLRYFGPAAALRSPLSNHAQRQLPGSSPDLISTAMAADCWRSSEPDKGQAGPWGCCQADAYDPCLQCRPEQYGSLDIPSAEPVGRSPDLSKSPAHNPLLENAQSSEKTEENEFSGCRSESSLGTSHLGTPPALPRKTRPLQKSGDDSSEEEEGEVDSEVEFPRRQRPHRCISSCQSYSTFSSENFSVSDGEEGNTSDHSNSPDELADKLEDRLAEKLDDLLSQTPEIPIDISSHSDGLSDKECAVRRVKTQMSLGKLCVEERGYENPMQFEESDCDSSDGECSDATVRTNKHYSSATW

[2] = target: Mitogen-activated protein kinase kinase kinase 11 (Homo sapiens) (UniProt Q16584); test: Inhibition of MLK3 at 1 uM
Mitogen-activated protein kinase kinase kinase 11 (Homo sapiens), sequence (Q16584 whole entry, looked up): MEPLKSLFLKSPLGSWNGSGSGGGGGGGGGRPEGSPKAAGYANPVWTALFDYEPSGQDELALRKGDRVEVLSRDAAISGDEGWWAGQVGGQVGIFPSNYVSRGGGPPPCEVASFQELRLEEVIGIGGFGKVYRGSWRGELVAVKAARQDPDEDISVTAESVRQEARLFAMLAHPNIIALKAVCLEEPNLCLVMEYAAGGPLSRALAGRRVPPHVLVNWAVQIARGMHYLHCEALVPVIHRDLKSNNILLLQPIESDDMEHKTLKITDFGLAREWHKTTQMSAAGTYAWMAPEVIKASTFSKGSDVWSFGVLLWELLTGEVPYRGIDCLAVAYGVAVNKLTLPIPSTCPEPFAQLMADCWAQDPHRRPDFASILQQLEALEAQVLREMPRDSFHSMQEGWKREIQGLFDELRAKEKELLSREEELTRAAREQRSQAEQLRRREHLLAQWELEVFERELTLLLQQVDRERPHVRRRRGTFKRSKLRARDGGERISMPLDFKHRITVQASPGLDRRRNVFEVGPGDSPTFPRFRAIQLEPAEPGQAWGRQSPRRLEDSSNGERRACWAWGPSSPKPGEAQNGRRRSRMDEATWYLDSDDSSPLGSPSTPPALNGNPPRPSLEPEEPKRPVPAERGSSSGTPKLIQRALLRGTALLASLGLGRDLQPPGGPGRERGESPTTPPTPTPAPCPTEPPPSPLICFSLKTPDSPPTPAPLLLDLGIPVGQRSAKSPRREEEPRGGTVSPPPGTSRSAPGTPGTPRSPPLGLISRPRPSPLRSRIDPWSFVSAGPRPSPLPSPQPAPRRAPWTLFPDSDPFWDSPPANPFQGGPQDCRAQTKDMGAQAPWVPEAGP
In short: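 Kinase-panel screen using KINOMEscan technology, with 250–400 kinases per panel. Each compound was tested at a single concentration, and inhibition of each kinase was recorded. Selectivity was summarised as S(90), the fraction of kinases inhibited by more than 90%.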

[3] = target: Serine/threonine-protein kinase 24 (Homo sapiens) (UniProt Q9Y6E0); test: Inhibition of MST3 at 1 uM
Serine/threonine-protein kinase 24 (Homo sapiens), sequence (Q9Y6E0 whole entry, looked up): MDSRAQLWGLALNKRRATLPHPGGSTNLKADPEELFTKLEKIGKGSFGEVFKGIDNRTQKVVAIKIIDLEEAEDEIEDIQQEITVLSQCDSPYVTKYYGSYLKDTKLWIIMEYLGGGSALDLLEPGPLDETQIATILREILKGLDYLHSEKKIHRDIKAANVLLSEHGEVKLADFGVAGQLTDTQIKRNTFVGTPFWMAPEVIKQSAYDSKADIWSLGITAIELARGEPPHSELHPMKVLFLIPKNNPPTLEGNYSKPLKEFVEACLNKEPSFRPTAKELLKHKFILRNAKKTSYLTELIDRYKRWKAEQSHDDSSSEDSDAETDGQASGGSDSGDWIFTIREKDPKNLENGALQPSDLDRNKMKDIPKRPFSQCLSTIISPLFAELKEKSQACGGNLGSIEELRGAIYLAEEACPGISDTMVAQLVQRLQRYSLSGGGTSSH

[4] = target: Serine/threonine-protein kinase PAK 3 (Homo sapiens) (UniProt O75914); test: Inhibition of PAK3 at 1 uM
Serine/threonine-protein kinase PAK 3 (Homo sapiens), sequence (O75914 whole entry, looked up): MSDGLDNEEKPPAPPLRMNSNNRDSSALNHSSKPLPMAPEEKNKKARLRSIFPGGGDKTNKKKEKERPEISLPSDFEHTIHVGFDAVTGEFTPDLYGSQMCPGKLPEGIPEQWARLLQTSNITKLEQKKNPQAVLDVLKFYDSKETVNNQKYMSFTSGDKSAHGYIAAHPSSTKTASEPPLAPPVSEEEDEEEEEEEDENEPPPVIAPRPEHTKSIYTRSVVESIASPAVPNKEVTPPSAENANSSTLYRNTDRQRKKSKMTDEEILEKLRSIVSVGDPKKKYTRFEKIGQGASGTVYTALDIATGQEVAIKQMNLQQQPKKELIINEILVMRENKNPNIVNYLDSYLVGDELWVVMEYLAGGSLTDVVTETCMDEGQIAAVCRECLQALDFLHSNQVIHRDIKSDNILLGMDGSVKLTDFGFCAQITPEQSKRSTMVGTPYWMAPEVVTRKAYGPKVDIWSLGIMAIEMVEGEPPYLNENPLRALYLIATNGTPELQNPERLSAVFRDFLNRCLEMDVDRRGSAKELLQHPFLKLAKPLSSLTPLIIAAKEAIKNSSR

[5] = target: Rho-associated protein kinase 2 (Homo sapiens) (UniProt O75116); test: Inhibition of ROCK2 at 1 uM
[6] = target: T2, Mitogen-activated protein kinase kinase kinase 19 (Homo sapiens) (UniProt Q56UN5); test: Inhibition of YSK4 at 1 uM
T2 sequence (whole entry): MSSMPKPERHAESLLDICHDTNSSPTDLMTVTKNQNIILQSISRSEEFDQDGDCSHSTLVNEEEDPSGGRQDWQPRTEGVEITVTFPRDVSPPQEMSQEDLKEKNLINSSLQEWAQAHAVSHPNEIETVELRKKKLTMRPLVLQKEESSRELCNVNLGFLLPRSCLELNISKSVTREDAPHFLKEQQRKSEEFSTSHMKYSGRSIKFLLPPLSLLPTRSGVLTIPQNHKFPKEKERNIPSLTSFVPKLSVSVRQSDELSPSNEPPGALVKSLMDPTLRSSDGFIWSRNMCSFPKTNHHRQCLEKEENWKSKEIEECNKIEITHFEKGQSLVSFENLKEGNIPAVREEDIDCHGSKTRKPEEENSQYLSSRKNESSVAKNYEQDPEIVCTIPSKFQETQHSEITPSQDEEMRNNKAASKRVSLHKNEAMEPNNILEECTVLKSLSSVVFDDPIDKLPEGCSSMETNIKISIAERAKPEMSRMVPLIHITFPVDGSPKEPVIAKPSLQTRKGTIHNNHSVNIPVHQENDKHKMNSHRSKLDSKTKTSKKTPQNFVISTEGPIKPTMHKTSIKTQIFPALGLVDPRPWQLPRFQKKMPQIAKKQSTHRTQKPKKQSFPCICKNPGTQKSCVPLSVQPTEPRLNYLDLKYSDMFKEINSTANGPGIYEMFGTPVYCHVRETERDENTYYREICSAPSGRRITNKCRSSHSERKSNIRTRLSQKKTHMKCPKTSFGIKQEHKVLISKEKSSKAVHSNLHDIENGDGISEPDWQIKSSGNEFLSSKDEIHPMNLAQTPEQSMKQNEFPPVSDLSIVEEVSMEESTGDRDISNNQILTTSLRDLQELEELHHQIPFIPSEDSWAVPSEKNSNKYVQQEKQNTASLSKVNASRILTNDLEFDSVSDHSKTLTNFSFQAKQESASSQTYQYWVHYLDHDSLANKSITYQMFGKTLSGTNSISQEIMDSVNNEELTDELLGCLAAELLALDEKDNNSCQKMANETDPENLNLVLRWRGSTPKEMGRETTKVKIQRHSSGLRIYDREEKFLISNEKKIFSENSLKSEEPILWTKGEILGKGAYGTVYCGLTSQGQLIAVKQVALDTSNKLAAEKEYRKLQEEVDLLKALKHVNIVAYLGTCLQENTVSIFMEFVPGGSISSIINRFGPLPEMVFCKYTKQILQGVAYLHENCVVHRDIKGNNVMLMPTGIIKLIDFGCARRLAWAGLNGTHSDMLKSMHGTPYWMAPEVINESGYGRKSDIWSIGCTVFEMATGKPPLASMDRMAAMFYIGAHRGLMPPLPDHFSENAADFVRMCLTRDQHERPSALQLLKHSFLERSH

[7] = target: RAC-beta serine/threonine-protein kinase (Homo sapiens) (UniProt P31751); test: Inhibition of AKT2 at 1 uM
RAC-beta serine/threonine-protein kinase (Homo sapiens), sequence (P31751 whole entry): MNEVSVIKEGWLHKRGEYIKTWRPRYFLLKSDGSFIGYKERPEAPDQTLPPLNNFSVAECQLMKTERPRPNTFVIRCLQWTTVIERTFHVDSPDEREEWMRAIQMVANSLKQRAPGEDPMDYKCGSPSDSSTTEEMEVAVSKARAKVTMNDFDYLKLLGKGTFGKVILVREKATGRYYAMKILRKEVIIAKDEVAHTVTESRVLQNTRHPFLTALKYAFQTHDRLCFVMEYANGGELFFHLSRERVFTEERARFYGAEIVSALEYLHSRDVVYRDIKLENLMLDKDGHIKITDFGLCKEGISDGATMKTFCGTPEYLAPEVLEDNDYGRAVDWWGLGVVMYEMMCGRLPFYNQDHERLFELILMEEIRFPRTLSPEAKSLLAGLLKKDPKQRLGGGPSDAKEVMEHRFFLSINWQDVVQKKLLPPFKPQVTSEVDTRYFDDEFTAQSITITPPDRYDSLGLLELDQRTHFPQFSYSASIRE
In short: (§1)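 Ambit KINOMEscan screen at a single concentration across a 250–400 kinase panel, recorded as percent inhibition. Selectivity was expressed as S(90), the fraction of kinases inhibited >90%.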

[8] = target: Calcium/calmodulin-dependent protein kinase type 1 (Homo sapiens) (UniProt Q14012); test: Inhibition of CAMK1 at 1 uM; in short: as §1
Calcium/calmodulin-dependent protein kinase type 1 (Homo sapiens), sequence (Q14012 whole entry, looked up): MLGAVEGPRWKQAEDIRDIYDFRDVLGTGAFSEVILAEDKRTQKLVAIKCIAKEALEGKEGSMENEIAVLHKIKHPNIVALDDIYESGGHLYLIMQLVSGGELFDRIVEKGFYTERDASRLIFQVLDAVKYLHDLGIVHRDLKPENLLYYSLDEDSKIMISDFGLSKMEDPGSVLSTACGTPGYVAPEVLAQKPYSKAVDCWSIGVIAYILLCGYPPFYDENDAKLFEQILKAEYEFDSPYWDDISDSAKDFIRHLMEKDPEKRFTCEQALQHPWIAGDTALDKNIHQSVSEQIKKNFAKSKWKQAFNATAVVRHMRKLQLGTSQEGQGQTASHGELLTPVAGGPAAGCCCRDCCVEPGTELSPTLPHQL

[9] = target: Fibroblast growth factor receptor 3 (Homo sapiens) (UniProt P22607); test: Inhibition of FGFR3 at 1 uM
Fibroblast growth factor receptor 3 (Homo sapiens), sequence (P22607 23-806 limits assumed): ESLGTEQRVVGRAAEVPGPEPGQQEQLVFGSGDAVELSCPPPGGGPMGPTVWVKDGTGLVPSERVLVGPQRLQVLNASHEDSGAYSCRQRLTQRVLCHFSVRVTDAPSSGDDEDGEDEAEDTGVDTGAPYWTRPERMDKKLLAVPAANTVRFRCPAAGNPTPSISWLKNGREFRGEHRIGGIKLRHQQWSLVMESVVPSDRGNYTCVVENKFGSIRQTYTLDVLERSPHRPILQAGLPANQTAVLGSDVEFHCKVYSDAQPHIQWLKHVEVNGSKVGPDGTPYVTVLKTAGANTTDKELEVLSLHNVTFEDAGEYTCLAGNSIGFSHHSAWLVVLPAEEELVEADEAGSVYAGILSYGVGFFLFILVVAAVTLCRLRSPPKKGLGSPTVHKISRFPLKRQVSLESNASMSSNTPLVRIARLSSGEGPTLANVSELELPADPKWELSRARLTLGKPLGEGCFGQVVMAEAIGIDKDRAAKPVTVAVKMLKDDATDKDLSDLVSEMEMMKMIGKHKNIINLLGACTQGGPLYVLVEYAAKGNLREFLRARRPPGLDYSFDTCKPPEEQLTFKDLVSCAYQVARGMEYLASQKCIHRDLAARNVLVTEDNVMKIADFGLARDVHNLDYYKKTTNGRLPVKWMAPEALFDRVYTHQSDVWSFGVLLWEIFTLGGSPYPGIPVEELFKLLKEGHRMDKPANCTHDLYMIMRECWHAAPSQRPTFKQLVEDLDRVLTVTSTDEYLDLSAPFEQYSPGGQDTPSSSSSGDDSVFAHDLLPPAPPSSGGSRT
In short: (§2)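 Single-concentration screen on the Ambit KINOMEscan platform, run against a panel of 250–400 kinases. Per-kinase inhibition was also summarized as S(90), the fraction of kinases inhibited by more than 90%.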

[10] = target: Tyrosine-protein kinase FRK (Homo sapiens) (UniProt P42685); test: Inhibition of FRK at 1 uM; in short: as §2
Tyrosine-protein kinase FRK (Homo sapiens), sequence (P42685 whole entry): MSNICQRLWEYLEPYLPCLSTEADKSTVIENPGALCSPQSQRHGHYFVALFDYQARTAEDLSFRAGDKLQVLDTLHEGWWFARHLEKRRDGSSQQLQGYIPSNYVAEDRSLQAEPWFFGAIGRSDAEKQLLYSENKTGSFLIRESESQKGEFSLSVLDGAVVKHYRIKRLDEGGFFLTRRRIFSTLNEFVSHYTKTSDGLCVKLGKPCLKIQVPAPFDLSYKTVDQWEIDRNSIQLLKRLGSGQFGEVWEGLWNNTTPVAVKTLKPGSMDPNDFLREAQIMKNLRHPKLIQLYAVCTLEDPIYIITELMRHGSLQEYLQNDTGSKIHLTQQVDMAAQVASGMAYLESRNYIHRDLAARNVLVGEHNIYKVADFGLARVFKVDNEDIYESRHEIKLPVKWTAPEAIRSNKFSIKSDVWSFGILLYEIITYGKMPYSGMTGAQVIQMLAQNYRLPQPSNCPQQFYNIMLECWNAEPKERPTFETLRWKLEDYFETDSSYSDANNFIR

[11] = target: cAMP-dependent protein kinase catalytic subunit alpha (Homo sapiens) (UniProt P17612); test: Inhibition of PKAC-alpha at 1 uM

Row | SMILES | inhibition [1] [%] | inhibition [2] [%] | inhibition [3] [%] | inhibition [4] [%] | inhibition [5] [%] | inhibition [6] [%] | inhibition [7] [%] | inhibition [8] [%] | inhibition [9] [%] | inhibition [10] [%] | inhibition [11] [%]
1 | O=C(O)c1ccc(-c2cnc3c(c2)N(Cc2cc(Cl)ccc2C(F)(F)F)CCN3)cc1 | – | < 50 | – | < 50 | – | – | < 50 | < 50 | < 50 | < 50 | < 50
2 | O=C(c1ccc(-c2cnc3c(c2)N(Cc2cc(Cl)ccc2C(F)(F)F)CCN3)cc1)N1CCCCC1 | – | < 50 | – | < 50 | – | – | < 50 | < 50 | < 50 | < 50 | < 50
3 | COC1CCN(C(=O)c2ccc(-c3cnc4c(c3)N(Cc3cc(Cl)ccc3C(F)(F)F)CCN4)cc2)CC1 | – | < 50 | – | < 50 | – | – | < 50 | < 50 | < 50 | < 50 | < 50
4 | O=C(c1ccc(-c2cnc3c(c2)N(Cc2cc(Cl)ccc2C(F)(F)F)CCN3)cc1)N1CCC(N2CCCC2)CC1 | – | < 50 | – | < 50 | – | – | < 50 | < 50 | < 50 | < 50 | < 50

The remaining lines, values ahead:

Row | inhibition [1] [%] | inhibition [2] [%] | inhibition [3] [%] | inhibition [4] [%] | inhibition [5] [%] | inhibition [6] [%] | inhibition [7] [%] | inhibition [8] [%] | inhibition [9] [%] | inhibition [10] [%] | inhibition [11] [%] | SMILES
5 | < 50 | < 50 | < 50 | < 50 | < 50 | < 50 | < 50 | < 50 | < 50 | < 50 | < 50 | CC(=O)N1CCN(c2cc(-c3cnc4c(c3)N(Cc3cc(Cl)ccc3C(F)(F)F)CCN4)ccn2)CC1
6 | < 50 | < 50 | < 50 | < 50 | < 50 | < 50 | < 50 | < 50 | < 50 | < 50 | – | CN1CCN(c2ccc(-c3cnc4c(c3)N(Cc3cc(Cl)ccc3C(F)(F)F)CCN4)cn2)CC1
7 | < 50 | < 50 | < 50 | < 50 | < 50 | < 50 | < 50 | < 50 | < 50 | < 50 | < 50 | CN1CCN(c2ccc(-c3cnc4c(c3)N(Cc3cc(F)ccc3F)CCN4)cn2)CC1
8 | < 50 | < 50 | < 50 | < 50 | < 50 | < 50 | < 50 | < 50 | < 50 | < 50 | < 50 | CN1CCN(c2ccc(-c3cnc4c(c3)N(Cc3cc(Cl)ccc3Cl)CCN4)cn2)CC1
9 | < 50 | < 50 | < 50 | < 50 | < 50 | < 50 | < 50 | < 50 | < 50 | 66 | – | CN1CCN(c2ccc(-c3cnc4c(c3)N(Cc3c(F)ccc(F)c3Cl)CCN4)cn2)CC1
10 | < 50 | < 50 | < 50 | < 50 | 76 | < 50 | < 50 | < 50 | < 50 | < 50 | < 50 | FC(F)(F)c1ccc(Cl)cc1CN1CCNc2ncc(-c3ccnc(N4CCNCC4)c3)cc21
